Assay results reported in ChEMBL document CHEMBL4308845, “Allosteric Activation of Striatal-Enriched Protein Tyrosine Phosphatase (STEP, PTPN5) by a Fragment-like Molecule” (J Med Chem, 2019).
The source made the active and inactive calls. The calls are words filed in the database; no cut-off is given here.

Experiments:
[1] = molecular target: T1, Tyrosine-protein phosphatase non-receptor type 5 (Homo sapiens) (UniProt P54829); test: Binding affinity to human 15N-labeled STEP PTP domain (281 to 563 residues) expressed in Escherichia coli OD2 assessed as induction of chemical perturbation at 500 uM by 1H,15N TROSY NMR spectral analysis
T1 sequence (whole entry): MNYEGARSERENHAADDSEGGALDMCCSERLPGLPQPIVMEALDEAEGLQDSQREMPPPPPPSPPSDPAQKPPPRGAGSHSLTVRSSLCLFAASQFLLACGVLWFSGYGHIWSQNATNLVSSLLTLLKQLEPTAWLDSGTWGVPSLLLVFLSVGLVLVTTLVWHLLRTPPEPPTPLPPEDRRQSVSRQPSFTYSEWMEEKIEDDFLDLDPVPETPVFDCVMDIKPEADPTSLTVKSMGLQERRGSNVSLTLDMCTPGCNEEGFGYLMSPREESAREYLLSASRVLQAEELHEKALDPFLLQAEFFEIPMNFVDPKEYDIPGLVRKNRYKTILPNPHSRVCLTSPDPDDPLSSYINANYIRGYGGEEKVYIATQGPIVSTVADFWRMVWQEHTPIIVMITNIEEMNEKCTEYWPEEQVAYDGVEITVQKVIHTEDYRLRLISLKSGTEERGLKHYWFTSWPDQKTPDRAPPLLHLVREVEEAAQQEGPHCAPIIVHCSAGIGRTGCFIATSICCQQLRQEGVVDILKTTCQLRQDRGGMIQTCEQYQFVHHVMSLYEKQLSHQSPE
In short: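 40 μM 15N-labelled STEP PTP domain in 20 mM Tris-d11, 100 mM NaCl, 1 mM TCEP, pH 7.4, 8% D2O, 1% DMSO-d6, 298 K. TROSY spectra used 192 transients and 64 indirect points. Binders were called by manual comparison with the protein-only reference spectrum.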

[2] = molecular target: T2, Tyrosine-protein phosphatase non-receptor type 5 (Homo sapiens, UniProt P54829); test: Binding affinity to human STEP PTP domain (281 to 563 residues) expressed in Escherichia coli BL21(DE3) by ITC
T2 sequence (P54829 whole entry): T1 sequence (whole entry)
In short: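 Desalted STEP PTP domain in 10 mM HEPES, 200 mM NaCl, 0.5 mM TCEP, pH 7.5. 200 μM protein titrated with 18 × 2 μL injections of 2 mM ligand at 25 °C. Single-site model fit gave ΔH, n, ΔS and Ka; mean ± SD of three independent titrations.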

Homo sapiens = species: Homo sapiens; test: Activation of human STEP46 (197 to 565 residues) expressed in Escherichia coli BL21(DE3) at 300 uM preincubated for 10 mins followed by DiFMUP substrate addition and measured at 1 min time interval for 30 mins by fluorescence assay relative to control
In short: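 STEP46 preincubated 10 min at room temperature with compound; reaction started with DiFMUP. Final: 100 nM STEP46, 1 μM DiFMUP, 50 mM HEPES, 0.02% Brij 35, 1 mM DTT, 5% DMSO. Fluorescence (ex 340/em 460 nm) every 1 min for 30 min at 37 °C; no-enzyme background subtracted. Linear slope expressed relative to enzyme without compound (100%).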

[3] = molecular target: T3, Tyrosine-protein phosphatase non-receptor type 2 (Homo sapiens) (UniProt P17706); test: Activation of human TCPTP (2 to 345 residues) at 500 uM using biotin-Ahx-EDT-pY-Y-RKG-amide as substrate measured after 2 hrs by AlphaLISA assay
T3 sequence (whole entry): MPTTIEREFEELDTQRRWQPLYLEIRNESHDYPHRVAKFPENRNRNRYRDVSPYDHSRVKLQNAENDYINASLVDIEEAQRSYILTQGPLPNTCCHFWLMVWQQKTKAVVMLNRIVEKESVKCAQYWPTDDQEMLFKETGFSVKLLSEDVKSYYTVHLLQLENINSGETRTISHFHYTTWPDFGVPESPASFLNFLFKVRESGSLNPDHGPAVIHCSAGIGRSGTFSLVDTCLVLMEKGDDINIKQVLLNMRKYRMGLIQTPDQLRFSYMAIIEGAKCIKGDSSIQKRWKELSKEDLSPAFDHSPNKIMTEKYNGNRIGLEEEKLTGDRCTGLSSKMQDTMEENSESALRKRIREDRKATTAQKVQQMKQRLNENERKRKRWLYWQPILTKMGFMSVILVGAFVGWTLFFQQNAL
In short: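 In-house TC-PTP (2−345) at 500 pM final, preincubated 10 min at 24 °C with compound (up to 500 μM), then EDT-pY-Y-RKG-amide substrate (1.4 μM final); 1.5 h at 24 °C, stopped with 200 μM orthovanadate. Competition AlphaScreen with biotin-Ahx-EDT-pY-Y-RKG-amide (2.5 nM) and antibody 4G10 (500 pM), 2 h at 24 °C. Quantified from on-plate standard curve.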

[4] = molecular target: T4, Tyrosine-protein phosphatase non-receptor type 1 (Homo sapiens) (UniProt P18031); test: Activation of human PTP1B (1 to 405 residues) at 500 uM preincubated for 10 mins followed by pFYN substrate addition and measured after 1.5 hrs by AlphaLISA assay
T4 sequence (whole entry): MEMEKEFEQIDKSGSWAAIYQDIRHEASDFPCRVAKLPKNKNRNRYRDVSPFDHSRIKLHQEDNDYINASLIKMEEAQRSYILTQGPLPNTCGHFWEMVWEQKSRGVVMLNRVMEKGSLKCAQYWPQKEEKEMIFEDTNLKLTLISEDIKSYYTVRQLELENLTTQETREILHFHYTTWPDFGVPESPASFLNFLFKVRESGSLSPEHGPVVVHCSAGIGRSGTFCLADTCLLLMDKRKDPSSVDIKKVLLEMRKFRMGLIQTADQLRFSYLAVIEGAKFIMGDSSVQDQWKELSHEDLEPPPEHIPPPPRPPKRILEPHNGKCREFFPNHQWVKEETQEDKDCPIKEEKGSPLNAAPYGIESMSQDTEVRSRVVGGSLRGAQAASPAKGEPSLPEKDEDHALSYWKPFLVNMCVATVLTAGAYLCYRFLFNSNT
In short: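 In-house PTP1B (1−405) at 500 pM final, preincubated 10 min at 24 °C with compound (up to 500 μM), then EDT-pY-Y-RKG-amide (1.4 μM final) or pFYN (20 μM final) added; 1.5 h at 24 °C, humidified. Stopped with 200 μM orthovanadate. Competition AlphaScreen using biotin-Ahx-EDT-pY-Y-RKG-amide (2.5 nM), anti-pTyr antibody 4G10 (500 pM), beads (5 μg/mL each), 2 h at 24 °C. Read against on-plate substrate standard curve.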

[5] = molecular target: T1, Tyrosine-protein phosphatase non-receptor type 5 (Homo sapiens); test: Activation of human STEP PTP domain (281 to 563 residues) expressed in Escherichia coli BL21(DE3) assessed as ratio of Kcat to Km at 500 uM using pFyn peptide substrate after 60 mins by RapidFire MS/MS assay (reference value: 400 +/- 20 /M/s)

`N=C(N)Nc1cc(C2CCNCC2)cc(C(F)(F)F)c1` was tested, and the Activity [1] was “Active”, the Kd [2] was 800 µM and the Activity (Homo sapiens) was 27%. The Activity [3] was “inactive”, the Activity [4] was “inactive” and the Ratio [5] was 650 M⁻¹ s⁻¹.
